Bioassay records: PubChem, several laboratories
An excerpt weighted towards active compounds, which were near 11% of everything screened.
Diaphorase act: compounds boosting diaphorase resazurin reduction – biochemical, uHTS, resorufin fluorescence, counter-screen for diaphorase-coupled primary assays, primary screen; AID 1229, 2008; 190,000 tested, 0.005% active; Diaphorase/resazurin coupled assay, 16 min; active compounds read high; 1 = vehicle wells, 0 = NADH-free wells; activation factor at 20 µM;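 active = diaphorase activity raised at least twofold by the compound at 20 µM; inactive = activation factor below 2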
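System – purified diaphorase enzyme from Clostridium kluyveri · Input – enzyme 0.07 U/mL final · Also added – final NADH 0.114 mM, resazurin 0.1 mM · Measured by – fluorescence of resorufin, 544 nm excitation, 590 nm emission · Timing – 16 min enzyme reaction, ambient temperature · Measure – resorufin increase flagging diaphorase activators or reducers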
WT yeast gro inh: growth inhibition of WT strain, primary screen, mitochondrial fusion inhibitor project, WT and mutant strains, chemical genetic; AID 1362, 2008; 190,000 tested, 2.1% active; inhibition, % at 10 µM; mitochondrial fusion phenotypic screen; in the data active = inhibition above about 58%; tested in S. cerevisiae
Lmaj promast: Leishmania major promastigote growth inhibition, primary screen; inhibition, % at 10 µM; 200,000 tested, 9% active; Leishmania major promastigotes, resazurin fluorescence viability; AID 1063, 2008;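 note: promastigotes grown with compound for 44 hours at 28 °C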
G6PDH counter: L. mesenteroides G6PDH inhibitors, counter-screen for G6PDH-coupled screening assays, biochemical, Leuconostoc mesenteroides enzyme; inhibition, % at 5 µM; Purified L. mesenteroides G6PDH, diaphorase/resazurin coupled fluorescence, 45 min; AID 1020, 2008; 200,000 tested, 0.12% active
Diaph inh CS: diaphorase inhibitors and chemical oxidizers, primary screen, counter-screen for diaphorase-coupled primary assays, biochemical, uHTS, resorufin fluorescence; AID 1217, 2008; inhibition, % at 20 µM; 190,000 tested, 0.69% active; diaphorase resazurin-to-resorufin fluorescence, NADH, 16 min; bacterial (C. kluyveri) enzyme, not human;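 active = primary screen inhibition at 20 µM above a set limit, cut at about 50% in these data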
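System: Diaphorase enzyme from Clostridium kluyveri | Amount: Enzyme working solution with 0.14 U/mL diaphorase | Benchmarks: No-NADH positive control and DMSO neutral control | Signal: Fluorescence of resorufin formed from resazurin, Ex 544/Em 590 nm | Schedule: 16-min room-temperature incubation before reading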
A number is an active result; - = inactive; . = no result shown. Cut-off read from the data, not from the text of the source, unless noted: active = inhibition above about 50%; inactive = the rest.

SMILES | Diaphorase act | WT yeast gro inh | Lmaj promast | G6PDH counter | Diaph inh CS
CC(C)(C)OC(=O)N1CCN(C(=O)Nc2ccc3c(c2)OCCO3)CC1 | - | - | - | - | -
CC[n+]1c(/C=C(\C)SC)sc2ccccc21 | - | - | 65.0 | - | -
CCN(CC)CCNC(=O)Cn1c(-c2ccccn2)nc2ccccc21 | - | 61 | - | - | -
C=CCSc1nc2[nH]ncc2c(=O)[nH]1 | - | - | - | - | -
Cc1cccc(N2CCN(Cc3nc(-c4cccc(Oc5ccccc5)c4)oc3C)CC2)n1 | . | - | - | - | .
O=C(CCc1nnc(CCCc2ccccc2)o1)NCC(F)(F)F | - | - | - | - | 50
CC1CCC(C(C)C)C(OC(=O)CSc2nnc(N)s2)C1 (configuration not stated) | - | - | 64 | - | -
O=C(Nc1nnc(CSCc2ccc(F)cc2)s1)c1ccc([N+](=O)[O-])cc1 | - | - | - | - | -
CC(C)Nc1nc(NC(C)C)nc(N(C)C#N)n1 | - | - | - | - | -
Cc1cc2oc(=O)cc(CN3CCN(S(=O)(=O)/C=C/c4ccccc4)CC3)c2cc1C | - | - | 96 | - | -
O=C(C[n+]1cc(-c2ccccc2)n2c1CCC2)OCc1ccccc1 | - | - | - | - | -
CCN(C(=O)COC(=O)c1cc(-c2ccc3cc(OC)ccc3c2)nc2ccccc12)C1CCS(=O)(=O)C1 (configuration not stated) | - | - | 97.6 | - | -
O=C(Nc1cccc2ccccc12)N1CC=C(c2ccccc2)CC1 | - | - | - | - | -
Cc1ccn2cc(-c3ccc(NS(=O)(=O)c4ccccc4)cc3)nc2c1 | - | - | 92 | - | -
Cc1cc(C(=O)c2ccc(Cl)cc2)c(NC(=O)CCl)s1 | - | - | - | - | -
O=S(=O)(c1ccc(F)cc1)N1CN(Cc2ccco2)c2nc3ccccc3nc21 | - | 63 | 97 | - | -
CN(c1cccc(NC(=O)CSc2ccc(Cl)cc2)c1)S(C)(=O)=O | - | - | 74 | - | -
C/C(=N\Nc1ccccn1)c1ccc2c(c1)OCO2 | - | - | - | - | -
O=C(Cn1cnc2cc([N+](=O)[O-])ccc2c1=O)NCCc1ccc(Cl)cc1 | - | - | 64 | - | -
COc1ccc(C(CNC(=O)c2oc3ccc(Br)cc3c2C)N2CCCCC2)cc1 (configuration not stated) | - | - | 60 | - | -
O=C(Nc1ccccc1)N1CC=C(c2ccccc2)CC1 | - | - | 81 | - | -
Cc1[nH]n(C2=NCCS2)c(=O)c1N=Nc1cccc(C(F)(F)F)c1 | - | 84 | 99 | - | -
CCOCCCNCc1cccc(OCc2ccc(F)cc2)c1 | - | - | 99.0 | - | -
O=[N+]([O-])C1=CC=C2C(=NC3(CCCCC3)N2O)C1=NCCO | - | - | - | - | 76.1
Cc1ccc(C(=O)N/N=C\c2ccc[nH]2)cn1 | - | - | - | - | -
SMILES | Diaphorase act | WT yeast gro inh | Lmaj promast | G6PDH counter | Diaph inh CS
CC(NC(=O)/C(C#N)=C/c1ccc(Cl)c([N+](=O)[O-])c1)c1ccccc1 (configuration not stated) | - | - | 100 | - | -
CC(C)Nc1nnc(Sc2ccc(Cl)cc2[N+](=O)[O-])s1 | - | - | - | - | -
COc1ccc2nc(NC(=O)Nc3ccccc3)sc2c1 | - | - | - | - | -
Cn1c(=O)c2c(nc(NCCCN3CCOCC3)n2Cc2ccc(Cl)c(Cl)c2)n(C)c1=O | . | . | 99 | . | .
Cc1cccc(C)c1OCc1nc2ccccc2c(=O)n1/N=C/c1c[nH]c2ccccc12 | - | - | 96 | - | -
CC(=O)N1CCc2cc(Br)cc(S(=O)(=O)NCC3CCCO3)c21 (configuration not stated) | - | . | - | - | -
CCOC(=O)c1c(CN2CCOCC2)n(-c2ccccc2)c2cc(Br)c(OC)cc12 | - | 72.7 | - | - | -
C=CCN1C(=O)C2(NNc3ccccc3O2)c2ccccc21 (configuration not stated) | - | - | - | - | -
CCCn1nnc(NC(=S)NC(=O)c2cccs2)n1 | - | - | - | - | -
O=C(c1ccc(-c2ccccc2)cc1)c1ccccc1C(=O)N1CCOCC1 | - | - | 51 | - | -
OC(CNC1CCCC1)COc1ccc(-c2ccccc2)cc1 (configuration not stated) | - | - | 98 | - | -
